# Rows were chosen to be rich in hits. Some 1.8% of all compounds tested hit in one or more screens of this group.
# DAGLB inhibitor = blocks human DAGLB lipase activity; actives 0.059% (n = 340,000); Q8NCG7; inhibition, % at 5.17 µM; AID 504411; HEK293T DAGLB membrane lysate, EnzChek fluorogenic substrate; in the data active = inhibition above about 34%
# Target sequence (Q8NCG7 whole entry, looked up): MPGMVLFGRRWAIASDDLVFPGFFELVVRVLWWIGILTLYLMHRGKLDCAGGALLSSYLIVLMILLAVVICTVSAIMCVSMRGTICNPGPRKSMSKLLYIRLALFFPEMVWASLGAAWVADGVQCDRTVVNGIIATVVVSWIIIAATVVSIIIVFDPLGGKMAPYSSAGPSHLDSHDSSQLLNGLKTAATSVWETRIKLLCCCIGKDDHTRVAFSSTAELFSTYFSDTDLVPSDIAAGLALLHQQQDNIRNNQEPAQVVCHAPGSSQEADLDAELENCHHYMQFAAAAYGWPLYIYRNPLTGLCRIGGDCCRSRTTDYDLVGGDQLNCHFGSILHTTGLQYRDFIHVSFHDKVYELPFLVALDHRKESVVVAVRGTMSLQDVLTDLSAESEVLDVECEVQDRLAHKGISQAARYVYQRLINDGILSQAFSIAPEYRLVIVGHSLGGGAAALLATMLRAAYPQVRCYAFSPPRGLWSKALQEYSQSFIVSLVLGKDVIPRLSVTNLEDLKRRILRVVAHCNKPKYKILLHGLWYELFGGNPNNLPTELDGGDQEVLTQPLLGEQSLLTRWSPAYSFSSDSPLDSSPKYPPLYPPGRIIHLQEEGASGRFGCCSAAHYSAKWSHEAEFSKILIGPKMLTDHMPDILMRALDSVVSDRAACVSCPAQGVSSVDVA
# rRNA inh HTS = inhibits bacterial ribosomal RNA function over humanized ribosomes; GFP signal change (wild-type ribosome), % (test concentration not listed); actives 1.6% (n = 350,000); AID 720706; E. coli WT GFP vs humanized-ribosome RFP mutants, fluorescence, 24 h; hits give low values; DMSO median 0, no signal -100;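 active = significant combined selectivity score with lowered wild-type GFP, culture density cut under 30%, mutant RFP and density less affected; inactive = any of these conditions unmet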
# iPSC survival up = increases survival of single human iPS cells | actives 0.044% (n = 360,000) | survival enhancement, % at 20 µM | hiPSC single-cell survival, ATPlite luminescence; 100% = ROCK inhibitor wells, 0% = DMSO | AID 602274; in the data active = survival enhancement above about 18%;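 also: cells exposed to compounds for 16 hours before the ATP read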
# MT1-MMP act inh = blocks activation of human MT1-MMP | GFP/RFP ratio change, % at 20 µM | actives 0.061% (n = 360,000) | AID 651647 | P50281 | HT1080 RFP-PRO-GFP cells, GFP/RFP ratio fluorescence, overnight; percent of plate control window, DMSO zero;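 active = GFP/RFP ratio change of at least 30% with cell ATP level not reduced by more than half and red fluorescence within 50% of control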
#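 Read-out: GFP/RFP fluorescence ratio; Test system: RFP-PRO-GFP reporter HT1080 cells; Compound dosing: single-point 20 µM compound, 1% DMSO; Times: overnight compound exposure at 37 °C.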
# SKN-1 block = inhibitors of C. elegans SKN-1; inhibition, % at 21.8 µM; actives 0.49% (n = 360,000); C. elegans VP596 Pgst-4::GFP/RFP ratio, acrylamide-induced, 24 h;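 active = interference check ratio from 0.5 to 1.5 plus GFP to RFP signal ratio inhibition reaching or exceeding a fixed threshold, cut at about 30% in these data, passing the limit was not always enough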
# Cneo AK release = causes C. neoformans cell lysis; adenylate kinase release luminescence, 4 h; normalised: neutral wells 0, clomiphene wells 100; lysis activity, % at 15 µM; actives 0.2% (n = 360,000); AID 651654;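 active = mean lysis activity across replicates of at least 80%, whatever share of replicates individually reach that level; inactive = mean lysis activity below 80%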
#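 read-out = cell lysis signal | test system = log-phase Cryptococcus neoformans yeast cells | input = cells at 5 × 10^6 per mL | medium = fresh YPD growth medium | signal = luminescent adenylate kinase detection reagent | timing = 4 h at 37 °C static, read 1 h later | dosing = single dose | controls = Clomiphene as positive lysis control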
# Hits are given with their value; n = inactive; x = no result shown; ! = not active in a repeat.
SMILES,DAGLB inhibitor,rRNA inh HTS,iPSC survival up,MT1-MMP act inh,SKN-1 block,Cneo AK release
O=C(COC(=O)c1ccc(Cl)nc1)Nc1ccc(Cl)cc1,n,n,n,n,n,n
Cc1ccc(OCC(=O)Nc2ccccc2N2CCCC2)c(C)c1,n,-27,n,n,n,x
C=CCn1c(-c2cc3cccc(OC)c3o2)n[nH]c1=S,n,-23,n,n,n,x
CC(C)(C)c1ccc(NC(=S)NCCc2ccccn2)cc1,n,-41,n,n,n,x
C[C@H](NC(=O)c1[nH]cnc1C(=O)Nc1ccc(Cl)cc1)C(=O)OC(C)(C)C,n,x,n,n,36,n
O=C(NN=Cc1ccc(O)cc1)c1ccccc1NS(=O)(=O)c1cccs1,n,-37.2,n,n,n,n
C[C@@H]1CN([C@H](C)CO)C(=O)c2cc(NS(=O)(=O)c3ccc(F)cc3)ccc2O[C@@H](C)CCCCO[C@H]1CN(C)S(=O)(=O)c1ccccc1,x,n,x,x,x,x
COC(=O)c1c(NC(=O)c2ccccc2C(=O)O)sc2c1CCC2,n,-21,n,n,n,n
C/C=C/c1ccc([C@@H]2[C@@H](CO)N(C(=O)C3CCC3)C23CN(C(=O)NC(C)C)C3)cc1,x,n,x,x,x,x
CC1(C)c2ccccc2C(=O)c2ccccc21,n,-22,n,n,46,n
C[C@@H]1CC=CC[C@@H](c2cccc(Cl)c2)NC(=O)[C@@H](C)N(C)C(=O)c2ccccc2O1 (mixture of isomers),x,n,x,x,x,x
Cc1ccc(-n2nc(C)c(Sc3ccccc3[N+](=O)[O-])c2N)cc1,n,-42,n,n,n,x
C[C@H](CO)N1C[C@H](C)[C@@H](CN(C)CC2CC2)Oc2cc(C#C[C@@H](C)O)ccc2S1(=O)=O,x,n,x,x,x,x
COC(c1ccccc1)c1c(-c2ccccc2)nn(C)c1Cl (stereo not drawn),n,x,n,n,n,x
COc1cccc(-c2ccc3c(c2)[C@@H]2[C@@H](CCN2C(=O)NC2CCCCC2)[C@H](CO)N3C)c1,x,n,x,x,x,x
O=C(COC(=O)c1cc([N+](=O)[O-])ccc1N1CCOCC1)Nc1ccc(Cl)cc1,n,-33.5,n,n,n,n
O=C(Cc1ccc([N+](=O)[O-])cc1)Nc1cc(C(F)(F)F)cc(C(F)(F)F)c1,n,-29,n,n,n,n
CCCNC(=O)C[C@@H]1CC[C@H]2[C@@H](COC[C@@H](O)CN2C(=O)Nc2cccc(Cl)c2)O1,x,n,x,x,x,n
O=S(=O)(NCCN1CCOCC1)c1cccs1,n,n,n,n,n,n
Cc1cc(OC(C(=O)O)c2ccccc2)c2c(C)c(Cc3ccccc3)c(=O)oc2c1 (stereo not drawn),n,-23.6,n,n,n,n
Cc1ccc(NS(=O)(=O)N(C)C)cc1,n,x,n,n,n,n
CC(C)NC(=O)Nc1cccc2c1O[C@H](CN(C)C(=O)Nc1ccccc1)[C@H](C)CN([C@@H](C)CO)C2=O,x,n,x,x,x,n
C[C@@H]1CN([C@H](C)CO)C(=O)c2cccc(NS(=O)(=O)c3ccc(F)cc3)c2O[C@@H]1CN(C)Cc1ccc(-c2ccccc2)cc1,x,n,x,x,x,n
COc1cccc(NC(=O)Nc2cccn(Cc3ccc(C)cc3)c2=O)c1,n,-29,n,n,n,x
Cc1cccc(C)c1Nc1ncnc2ccccc12,n,-34,n,n,n,n
SMILES,DAGLB inhibitor,rRNA inh HTS,iPSC survival up,MT1-MMP act inh,SKN-1 block,Cneo AK release
S=C(NCCCc1ccccc1)Nc1ccccc1,n,n,n,n,n,104
COc1ccc(CC(=O)O/N=C(\N)c2ccc(C)cc2)cc1,n,-21.7,n,n,n,n
CCNC(=O)/C(C#N)=C/c1c(N(Cc2ccccc2)Cc2ccccc2)nc2ccccn2c1=O,n,-18,n,n,n,x
CSC(=NCCCN1CCOCC1)NS(=O)(=O)c1cccs1,n,n,n,n,43!,n
CN(C)C(=O)C[C@@H]1CC[C@@H](NS(=O)(=O)c2ccccc2)[C@@H](CO)O1,x,n,x,x,x,n
COCCNC(=O)C[C@@H]1C[C@@H]2c3cc(NC(=O)C4CCOCC4)ccc3O[C@@H]2[C@@H](CO)O1,x,n,x,x,x,98.0

# Source: PubChem BioAssay (several laboratories)
